Source: ChEMBL document CHEMBL3244060, “Methotrexate analogues. 8. Synthesis and biological evaluation of bisamide derivatives as potential prodrugs” (J Med Chem, 1977)
Values after ≈ are worked out from the molar mass of the structure shown. Active and inactive are the calls of the source. The calls are words filed in the database; no cut-off is given here.

What was measured:
[1] = tested on: CCRF-CEM; assay: Cytotoxicity against human CCRF-CEM cells assessed as growth inhibition; format: functional; settings: read-out: ID50 (the source's name)
[2] = tested on: L1210; assay: Antitumor activity against mouse L1210 cells allografted in mouse assessed as median survival time at 25 mg/kg, ip qd administered every 3 days for 7 days; format: functional; settings: route intraperitoneal
Method in brief: (§1)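 Mice were inoculated ip with 10^5 L1210 leukemia cells on day 0. Dosing was ip on days 1, 4 and 7 in 10% Tween 80, with the methotrexate disodium salt in water, over 15–525 mg/kg. Survival was recorded in days as the range and median per group, with 5 treated and 10-15 untreated controls.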

[3] = tested on: L1210; assay: Antitumor activity against mouse L1210 cells allografted in mouse assessed as median survival time at 15 mg/kg, ip qd administered every 3 days for 7 days; format: functional; settings: route intraperitoneal; method in brief: as §1
[4] = tested on: L1210; assay: Antitumor activity against mouse L1210 cells allografted in mouse assessed as increase in life span at 15 mg/kg, ip qd administered every 3 days for 7 days relative to control; format: functional; settings: route intraperitoneal
Method in brief: (§2)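 L1210 cells (10^5) implanted ip in mice on day 0. Compounds given ip in 10% Tween 80 on days 1, 4 and 7, at doses from 15 to 525 mg/kg. Methotrexate was given as the disodium salt in aqueous solution. Groups had 5 treated and 10-15 control animals. %ILS = 100 × (T − C)/C, where T and C are median survival days of treated and control mice.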

[5] = tested on: L1210; assay: Antitumor activity against mouse L1210 cells allografted in mouse assessed as increase in life span at 25 mg/kg, ip qd administered every 3 days for 7 days relative to control; format: functional; settings: route intraperitoneal; method in brief: as §2
[6] = tested on: Mus musculus; assay: Toxicity in mouse allografted with mouse L1210 cells at 15 to 525 mg/kg, ip qd administered every 3 days for 7 days; format: organism-based; parameters: dose 15-525 mg/kg, route intraperitoneal; settings: in vivo
Method in brief: (§3)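 Mice inoculated ip with 10^5 L1210 cells on day 0. Test agents injected ip in 10% Tween 80 on days 1, 4 and 7; doses 15 to 525 mg/kg. Positive control given as disodium salt in aqueous solution. Test groups of 5, control groups of 10-15. Median survival scored; %ILS = 100 × (T − C)/C.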

[7] = tested on: L1210; assay: Antitumor activity against mouse L1210 cells allografted in mouse assessed as increase in life span at 15 to 525 mg/kg, ip qd administered every 3 days for 7 days; format: functional, organism-based; method in brief: as §3
[8] = Cytotoxicity against RBL cells assessed as growth inhibition; format: functional; settings: Rattus norvegicus, read-out: ID50 (the source's name)
[9] = tested on: Serum; assay: Drug level in rat whole serum treated with methotrexate di-n-butyl ester measured after 1 hr by TLC analysis; format: ADME, cell-free
Method in brief: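 Fresh rat serum 0.9 mL plus compound 0.006 g in 0.1 mL Me2SO, incubated at 37 °C with gentle shaking for up to 24 h. Cooled on ice, diluted 1.5-fold with methanol to precipitate protein, centrifuged. Supernatant run on fluorescent cellulose TLC developed with 0.5 M phosphate buffer pH 7.4 to detect parent compound and metabolites.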

[10] = tested on: Plasma; assay: Drug level in mouse plasma treated with methotrexate bis(benzylamide) at 100 mg/kg, ip measured after 6 to 24 hrs by TLC analysis; format: ADME, organism-based; parameters: dose 100 mg/kg, route intraperitoneal; settings: in vivo
Method in brief: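 Normal mice received a single ip dose of 100 mg/kg in 10% Tween 80. One animal was killed at 6 h and one at 24 h. Blood was taken by ocular puncture with a heparinized syringe and the red cells spun down. Plasma 0.2 mL was cooled on ice and diluted with methanol 0.4 mL to precipitate protein, then centrifuged. Analysed by cellulose TLC developed in 0.5 M phosphate buffer pH 7.4.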

With CN(Cc1cnc2nc(N)nc(N)c2n1)c1ccc(C(=O)N[C@@H](CCC(=O)NCCCO)C(=O)NCCCO)cc1 as the compound, how does the IC50 [1] read?
Its IC50 is greater than 10 µg/mL.

With CN(Cc1cnc2nc(N)nc(N)c2n1)c1ccc(C(=O)N[C@@H](CCC(=O)NCCc2ccccc2)C(=O)NCCc2ccccc2)cc1 as the compound, how does the IC50 [1] read?
Its IC50 is greater than 10 µg/mL.

Which IC50 [1] does the source give for CN(Cc1cnc2nc(N)nc(N)c2n1)c1ccc(C(=O)N[C@@H](CCC(N)=O)C(N)=O)cc1 here?
Its IC50 is greater than 10 µg/mL.

With CCCCCCNC(=O)CC[C@H](NC(=O)c1ccc(N(C)Cc2cnc3nc(N)nc(N)c3n2)cc1)C(=O)NCCCCCC as the compound, how does the IC50 [1] read?
The IC50 was 10 µg/mL (≈ 16.1 µM).

Which MST [2] does the source give for CN(Cc1cnc2nc(N)nc(N)c2n1)c1ccc(C(=O)N[C@@H](CCC(=O)[O-])C(=O)[O-])cc1.[Na+].[Na+] [METHOTREXATE SODIUM] here?
Its MST is 18 days.

And the MST [3]?
The MST was 15 days.

What about the ILS at 15 mg/kg [4] of the same compound?
Its ILS at 15 mg/kg is 66%.

And the ILS at 25 mg/kg [5]?
Its ILS at 25 mg/kg is 100%.

With CN(Cc1cnc2nc(N)nc(N)c2n1)c1ccc(C(=O)N[C@@H](CCC(=O)NC2CCCCC2)C(=O)NC2CCCCC2)cc1 as the compound, how does the Activity [6] read?
The Activity was “Toxic”.

And the Activity [7]?
The Activity was “inactive”.

What about the IC50 [1] of the same compound?
Its IC50 is 1 µg/mL (≈ 1.62 µM).

And the IC50 [8]?
Its IC50 is 0.22 µg/mL (≈ 0.357 µM).

For CN(C)CCCNC(=O)CC[C@H](NC(=O)c1ccc(N(C)Cc2cnc3nc(N)nc(N)c3n2)cc1)C(=O)NCCCN(C)C, which Activity [6] is on record?
Its Activity is “Toxic”.

And the Activity [7]?
Its Activity is “inactive”.

With CN(Cc1cnc2nc(N)nc(N)c2n1)c1ccc(C(=O)N[C@@H](CCC(=O)O)C(=O)O)cc1 [METHOTREXATE] as the compound, how does the Drug metabolism [9] read?
Its Drug metabolism is “metabolite_detected”.

What about the Drug metabolism [10] of the same compound?
The Drug metabolism was “metabolite_detected”.

And the IC50 [1]?
The IC50 was 0.003 µg/mL (≈ 0.0066 µM).

What about the IC50 [8] of the same compound?
Its IC50 is 0.003 µg/mL (≈ 0.0066 µM).

With CN(C)CCNC(=O)CC[C@H](NC(=O)c1ccc(N(C)Cc2cnc3nc(N)nc(N)c3n2)cc1)C(=O)NCCN(C)C as the compound, how does the IC50 [1] read?
Its IC50 is greater than 10 µg/mL.
